Bioassay records deposited in PubChem by The Scripps Research Institute Molecular Screening Center.
Only some compounds are listed: those with a hit (about 1.5% of all), similar ones and a draw of the others.
CHRM4 agonist – human M4 muscarinic receptor agonists, primary screen, CHO-K1 cells, Fluo-8 calcium fluorescence | 360,000 compounds, 0.14% hits | AID 624127, 2012 | CHO-K1 hM4/Gqi5; vehicle 0%, full acetylcholine response 100% | activation, % at 3 µM | Muscarinic acetylcholine receptor M4 (Homo sapiens), P08173;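 active = activation above the run mean over all test wells plus 3 SD, cut at about 32% in these data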;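 also: peak over basal fluorescence ratio per well then scaled between controls; 0% = DMSO wells and 100% = acetylcholine at EC100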
M4 PAM – human M4 muscarinic receptor positive allosteric modulators, primary screen, CHO-K1 cells, Fluo-8 calcium fluorescence | CHO-K1 hM4/Gqi5, ACh EC20; 0% = ACh EC20, 100% = maximal ACh | AID 624126, 2012 | 360,000 compounds, 0.4% hits | Muscarinic acetylcholine receptor M4 (Homo sapiens), P08173 | activation, % at 3 µM;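 active = activation above its plate's cutoff, the mean activation of sample wells plus 3 SD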
OXTR potentiate – human OXTR potentiators, primary screen, fluorescence, CHO-OTR cells, Fluo-8 calcium. Fluo-8 calcium fluorescence, potentiator mode; 0% = oxytocin EC15, 100% = EC100. 320,000 compounds, 0.061% hits. activation, % at 3 µM. AID 2445, 2010. Oxytocin receptor (Homo sapiens), P30559;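 active = activation above that plate's cutoff, the mean activation of tested compounds plus 3 SD, cut at about 6.6% in these data, passing the limit was not always enough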;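 also: 100% uses oxytocin at 75 nM as the full agonist control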
Target sequence (P30559 whole entry, looked up): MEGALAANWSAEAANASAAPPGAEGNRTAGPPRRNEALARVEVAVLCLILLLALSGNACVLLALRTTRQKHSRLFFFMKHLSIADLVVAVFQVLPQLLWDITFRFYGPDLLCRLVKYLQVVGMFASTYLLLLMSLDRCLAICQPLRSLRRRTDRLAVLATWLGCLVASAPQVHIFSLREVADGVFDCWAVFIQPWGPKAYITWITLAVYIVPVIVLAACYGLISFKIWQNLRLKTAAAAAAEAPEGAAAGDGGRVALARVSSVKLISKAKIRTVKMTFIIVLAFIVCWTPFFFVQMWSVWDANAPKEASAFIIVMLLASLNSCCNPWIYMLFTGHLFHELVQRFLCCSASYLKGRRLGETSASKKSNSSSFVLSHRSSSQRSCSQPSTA
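Assay system: CHO cell line stably expressing human OTR. Reagent: EC15 oxytocin agonist. Dosing: single dose, 3.0 µM nominal final compound concentration. Timing: compound 6 min at room temperature before oxytocin, 100 s read. Signal: kinetic Fluo-8 calcium fluorescence. Controls: oxytocin EC15 low and EC100 high.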
M4 antag – human M4 muscarinic receptor antagonists, primary screen, CHO cells, Fluo-8 calcium fluorescence; CHO-hM4 cells, ACh EC80; inhibition, % at 3 µM; AID 624125, 2012; Muscarinic acetylcholine receptor M4 (Homo sapiens), P08173; 360,000 compounds, 0.73% hits;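 active = inhibition above its plate's cutoff, the mean inhibition of sample wells plus 3 SD, cut at about 27% in these data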;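 also: 0% = acetylcholine EC80 with DMSO and 100% = DMSO without agonist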
OXTR ag – human OXTR agonists, primary screen, fluorescence, CHO-OTR cells, Fluo-8 calcium; Fluo-8 calcium fluorescence; normalized: DMSO 0%, oxytocin 100%; activation, % at 3 µM; 320,000 compounds, 0.32% hits;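 active = activation above the mean of all tested compounds plus 3 SD, cutoff set per screening run, cut at about 20% in these data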;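 also: peak over basal fluorescence ratio from a 100 s FLIPR kinetic read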
V1aR counter – agonists of human V1a receptor, primary screen, counter-screen for OXTR agonist project, fluorescence, CHO-V1R cells; 320,000 compounds, 0.25% hits; Vasopressin V1a receptor (Homo sapiens), P37288; activation, % at 3 µM; Fluo-8 calcium fluorescence, agonist mode; 0% DMSO, 100% 3 nM vasopressin;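 active = activation above the mean activation of all tested compounds plus 3 SD, per screening run, cut at about 20% in these data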;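 also: signal is peak over basal fluorescence ratio across a 100 second FLIPR read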
OXTR ag confirm – human OXTR agonists, confirmation, fluorescence, CHO-OTR cells, triplicate; shares compounds with OXTR ag; Fluo-8 calcium fluorescence, agonist; activation, % at 3 µM; 390 compounds, 20% hits;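 active = mean activation above about 20% derived from the earlier single-dose screen, limit read from the data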;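 also: peak over minimum fluorescence ratio per well during a 100 second FLIPR read; 0% = DMSO alone and 100% = oxytocin high control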
V1R ag counter 3x – V1a receptor agonists, calcium signal, counter-screen for OXTR agonist project, triplicate, fluorescence, CHO-V1R cells. shares compounds with OXTR ag. Fluo-8 calcium fluorescence. activation, % at 3 µM. 390 compounds, 10% hits. AID 434991, 2010;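 active = mean activation over triplicate exceeds the hit threshold set in the earlier primary screen, cut at about 20% in these data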;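 also: peak over basal fluorescence ratio within a 100 second read; 0% = DMSO alone and 100% = 3 nM vasopressin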
OXTR pot confirm – human OXTR potentiators, confirmation, fluorescence, CHO-OTR cells, triplicate; shares compounds with OXTR potentiate; Fluo-8 calcium fluorescence, potentiation; scaled from low-dose to maximal oxytocin; activation, % at 3 µM; 180 tested, under 10 active; AID 434985, 2010;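 active = mean percent activation over triplicates above a cutoff set from solvent-only control plates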;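 also: compounds tested in the presence of an EC15 dose of oxytocin; 0% = EC15 oxytocin with DMSO and 100% = EC100 oxytocin with DMSO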
Numbers without * were called inactive; . = no result given.

SMILES	CHRM4 agonist	M4 PAM	OXTR potentiate	M4 antag	OXTR ag	V1aR counter	OXTR pot confirm	others
C=CCN1C(=O)/C(=C/c2ccc(OCC(=O)O)cc2)S/C1=N/c1nccs1	0.8	0.9	-1.6	-8.8	-2.2	-0.1	.
CCOc1cc2c(cc1OCC)C(c1ccc(O)c(OC)c1)NCC2 (stereo unspecified)	1.0	-1.4	.	-8.8	.	.	.
O=C(Nc1cccc(Br)c1)c1ccc(Cl)c(S(=O)(=O)N2CCOCC2)c1	20.1	0.5	-13.6	10.3	23.6*	14.7	.	OXTR ag confirm=10.4;V1R ag counter 3x=10.0
CCSc1nsc(NC(=O)Nc2cccc(OC)c2)n1	20.6	-9.5	-25.3	5.7	21.7*	13.1	.	OXTR ag confirm=11.0;V1R ag counter 3x=11.1
CCNc1nc(NC(C)C)nc(N(C)C#N)n1	-0.3	5.9	13.1*	5.1	-1.0	0.6	2.7
O=C(CNC(=O)N1CC(=O)Nc2ccccc21)Nc1nccs1	2.7	-1.8	1.2	-1.5	0.2	-0.1	.
CC(=O)N1CCN(S(=O)(=O)c2cccc(C(=O)OCN3C(=O)c4ccccc4C3=O)c2)CC1	1.7	-1.2	11.1*	6.4	1.6	1.0	-5.5
OC(Cc1ccnc2ccccc12)C(Cl)(Cl)Cl (stereo unspecified)	11.7	-5.9	.	13.3	.	.	.
CC(=O)Nc1cccc(Oc2ncnc3scc(-c4ccc(C(C)C)cc4)c23)c1	5.5	0.7	0.6	11.9	1.0	1.6	.
COc1ccc(NS(=O)(=O)c2cccc(C(=O)NC3CCN(Cc4ccccc4)CC3)c2)cc1	6.1	-6.2	-5.2	8.2	4.2	6.1	.
O=c1[nH]cnc2c1nnn2C1OC(CO)C(O)C1O (stereo unspecified)	0.0	4.2	.	-6.2	.	.	.
Cc1cc(SCC(=O)c2ccc(Cl)cc2)nc(=O)[nH]1	2.4	0.3	12.4*	4.4	0.4	1.7	1.4
CC(C)CNC(=O)C1(C)CCCN1C(=O)c1csnn1 (stereo unspecified)	0.1	10.0	.	-2.2	.	.	.
CCN(CC)S(=O)(=O)c1cccc(N=NC2=C(O)CCCC2=O)c1	1.6	0.6	-1.3	-4.5	-0.1	-0.2	.
Cc1ccc(C)c(NC(=O)C(c2ccccc2)N2CCN(CC(=O)N3CCOCC3)CC2)c1 (stereo unspecified)	4.0	-1.0	1.1	-4.1	-0.4	-0.5	.
COc1cccc(CN2CCC2(C)C(=O)Nc2ccc(Cl)c(Cl)c2)c1F (stereo unspecified)	-0.9	-4.0	.	-21.4	.	.	.
COc1ccccc1CNc1nc(Nc2cccc(-c3cnco3)c2)c2sccc2n1	16.5	-12.6	.	26.0	.	.	.
CC1CCc2nn(CC(=O)NCc3ccco3)cc2C1 (stereo unspecified)	3.1	5.5	12.6*	-10.0	-1.1	1.2	-2.9
Cc1ccc(NC(=O)CN(C)C(=O)c2ccc(NS(=O)(=O)c3cccc([N+](=O)[O-])c3)cc2)cc1	0.5	0.4	-1.9	7.9	1.2	-0.1	.
O=C(COc1ncnc2ccc(Br)cc12)NC1CCCC1	1.8	24.9*	12.7*	-11.2	1.1	0.4	-5.8
C=CCN1C(=O)/C(=C/c2ccc(O)c(OC)c2)S/C1=N/c1nccs1	21.7	-10.7	-10.1	18.0	20.2*	18.1	.	OXTR ag confirm=26.8*;V1R ag counter 3x=37.6*
O=C1CC(N2CCN(S(=O)(=O)c3ccccc3F)CC2)C(=O)N1c1ccccc1F (stereo unspecified)	1.6	-0.4	.	-1.0	.	.	.
COc1ccc(N2CCN(C(=O)C3CCN(S(=O)(=O)c4ccc5c(c4)oc(=O)n5C)CC3)CC2)cc1	1.3	4.1	12.7*	-1.2	2.2	1.1	-4.6
O=C(NNC(=O)c1ccc(-c2ccccc2)cc1)c1ccccc1	1.0	4.6	12.2*	4.3	2.4	0.6	-8.8
COC(=O)c1cc(S(=O)(=O)N2CCCCC2C)c[nH]1 (stereo unspecified)	0.6	13.5	11.0*	-6.1	0.5	0.9	-7.7
SMILES	CHRM4 agonist	M4 PAM	OXTR potentiate	M4 antag	OXTR ag	V1aR counter	OXTR pot confirm	others
O=C(COC(=O)CNC(=O)c1ccc(Cl)cc1)Nc1ccc(Cl)cc1C(F)(F)F	1.7	-3.6	-5.9	-0.5	0.6	3.5	.
COCc1ccc(C(=O)N2CCCC(CCC(=O)NCc3ccccc3F)C2)o1 (stereo unspecified)	-0.1	-1.3	-2.8	-6.1	-0.1	-0.1	.
Cc1cccnc1Nc1ncnc(N)c1[N+](=O)[O-]	1.5	1.8	10.9*	-5.4	0.8	0.9	-4.3
CN(c1ccc(C(=O)N2CCCCC2)cc1)S(=O)(=O)c1ccccc1	8.8	-6.4	-24.6	-1.5	20.9*	11.3	.	OXTR ag confirm=6.2;V1R ag counter 3x=7.3
Cc1cc(-c2nnc(SCC(=O)Nc3ccccc3C(F)(F)F)o2)c(C)n1-c1ccccc1	5.4	-3.1	-24.2	2.8	21.3*	16.4	.	OXTR ag confirm=24.3*;V1R ag counter 3x=11.0
COC(=O)c1ccc(NC(CC(C)C)C(=O)OC)c([N+](=O)[O-])c1 (stereo unspecified)	-0.1	0.3	-1.1	1.4	-2.1	-0.3	.
Cc1c(O)ccc(/C(Cc2ccc3ccccc3n2)=N\O)c1O	16.4	-11.3	-23.6	10.4	22.4*	17.4	.	OXTR ag confirm=13.5;V1R ag counter 3x=7.5
Nc1nc(=O)n(C2CCC(CO)O2)cc1F (stereo unspecified)	1.8	14.7	.	-4.6	.	.	.
CC(=O)C1=C(c2ccccc2)NC(=S)NC1c1cc(Cl)c(OC(C)C)c(Cl)c1 (stereo unspecified)	18.9	-0.1	-8.0	4.9	19.9*	15.9	.	OXTR ag confirm=17.1;V1R ag counter 3x=14.7
O=C(/C=C/c1ccc([N+](=O)[O-])cc1)c1cccnc1	-0.6	7.7	13.0*	-5.7	2.9	1.3	-6.0
C(=C\c1ccccc1)/CN1CCN(C(c2ccccc2)c2nnnn2C2CCCC2)CC1 (stereo unspecified)	3.9	-14.1	.	13.6	.	.	.
CCOC(=O)c1c(CN2CCCCC2)oc2ccc(OC)cc12	0.2	-3.0	-3.1	3.5	-0.6	-0.9	.
